{"source": "paper PMC10321171", "about": "(Virulence, 2023)", "key": {"C. albicans [1]": {"system": "C. albicans", "experiment": "Determination of MIC by broth microdilution", "format": "cell-based", "conditions": "Candida albicans, read-out: MICs, strain YEM30, wild-type strain"}, "C. albicans YEM30 [2]": {"system": "C. albicans YEM30", "experiment": "Drug resistance development test", "format": "cell-based, Candida albicans"}, "C. albicans YEM30 [3]": {"system": "C. albicans YEM30", "experiment": "G. mellonella-C. albicans infection model", "format": "in vivo, Galleria mellonella", "conditions": "2 μg/larva, 2 h after infection", "method_in_brief": "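Larvae were infected with 10 μL YEM30 (2 × 10^5 CFU/mL) into the last right foreleg. After 2 h they were injected with 10 μL of test compound (2 μg/larva), fluconazole (2 μg/larva) or PBS, then kept at 37°C in the dark. Death was no response to slight contact; survival was scored daily for 5 days (log-rank test). For fungal burden (40 larvae/group), six larvae/day were homogenized in PBS, serially diluted and plated on YPD.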"}, "C. albicans [4]": {"system": "C. albicans", "conditions": "subinhibitory concentrations; cited from earlier work"}}, "data": [{"compound": "OC(Cn1cncn1)(Cn1cncn1)c1ccc(F)cc1F", "note": "[FLC, Fluconazole]", "values": [{"measurement": "MIC", "setting": "C. albicans [1]", "result": 1, "unit": "mg/L"}, {"measurement": "MIC", "setting": "C. albicans YEM30 [2]; Candida albicans, YEM30, read-out: MIC value after consecutive treatment", "result": 8, "unit": "mg/L"}, {"measurement": "drug resistance development", "setting": "C. albicans YEM30 [2]; YEM30, consecutive treatment with 1/2 MIC, up to 40 days", "result": "developed drug resistance after being treated with 1/2 MIC of FLC for 5 days"}, {"measurement": "fungal burden vs control group", "setting": "C. albicans YEM30 [3]", "result": "greatly reduced the fungal burden"}, {"measurement": "survival rate of infected larvae", "setting": "C. albicans YEM30 [3]; 5 days", "result": 73, "unit": "%"}]}, {"compound": "C/C=C/CCCC/C=C/CCCCC(=O)O[C@@H]1[C@@H](O)[C@@]2(CCC(C)C(O)C(C)C/C=C/c3ccccc3)O[C@H](C(=O)O)[C@@](O)(C(=O)O)[C@]1(C(=O)O)O2", "note": "(stereo partly drawn) [zaragozic acid B]", "values": [{"measurement": "farnesol levels compared to untreated cells", "setting": "C. albicans [4]", "result": "8–10 folds"}]}]}
